Assay results published in PMC11904481 (ESMO Open, 2025).
Values joined by “and” are separate entries in the source; they are usually repeats but may differ in a detail not shown here. Equal entries are not always repeated.

Tested on: patients with locally advanced unresectable or metastatic, relapsed and/or refractory nonhematological malignancies
Assay: Phase I safety: adverse events
Format: in vivo, human
Method in brief: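 Adverse events were graded by NCI CTCAE v4.03 across three i.v. schedules of the test compound (0.45-11.3 mg/kg; weekly per 28-day cycle, or days 1, 4, 8 ±11, 15 per 21-day cycle). Special-interest events covered retinal dysfunction symptoms and documented retinal disorders. Clustered signs were grouped as 'infusion reaction'. QTc was calculated with the Fridericia correction.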

[1] = schedule 3 cohort 5, 11.3 mg/kg
[2] = schedule 3 cohort 6, 11.3 mg/kg
[3] = schedules 1/2 cohort 1, 0.45 mg/kg

O=C1Nc2cc3[nH]nc(-c4ccncc4)c3cc2CN1Cc1ccccc1 [KO-947]
8 (89) n (%): Patients with ≥1 treatment-related TEAE (schedule 3 cohort 3, 6.4 mg/kg)
3 (11) n (%): AESI: Vitreous floaters (schedule 3 total N = 27) | Treatment-related TEAE: Dyspepsia (schedule 3 total N = 27) | Treatment-related TEAE: QTc prolongation (schedule 3 total N = 27) | Treatment-related TEAE: Vitreous floaters (schedule 3 total N = 27)
82%: patients with at least one AESI (schedule 3)
38 n: Total number of treatment-related TEAEs (schedule 3 cohort 4, 7.2 mg/kg)
No deaths: deaths due to treatment-related TEAEs (all schedules)
15%: patients discontinued owing to AEs (schedule 3) | patients with grade ≥3 treatment-related TEAEs (schedule 3) | treatment-related macular edema (schedule 3) | treatment-related photopsia (schedule 3) | treatment-related retinal detachment (schedule 3)
7 patients: dose reductions due to toxicity (all schedules)
14 patients: dose interruptions due to toxicity (all schedules)
2 (33) n (%): AESI: Macular edema [1] | Treatment-related TEAE: Diarrhea [1] | Treatment-related TEAE: Infusion-related reaction [1] | Treatment-related TEAE: Macular edema [1]
1 (100) n (%): Patients with ≥1 treatment-related TEAE [3]
25 (93) n (%): Patients with ≥1 treatment-related TEAE (schedule 3 total N = 27)
11 n: Total number of treatment-related TEAEs (schedule 3 cohort 1, 3.6 mg/kg) | AESI: Total number of AEs (schedule 3 cohort 3, 6.4 mg/kg)
3 days: median time to resolution of ocular events (cycle 1, range, 0-114 days)
9 n: Total number of treatment-related TEAEs (schedule 3 cohort 2, 4.8 mg/kg) | Total number of treatment-related TEAEs [2]
33%: AESI blurred vision (schedule 3)
3 n: AESI: Total number of AEs [2]
14 n: AESI: Total number of AEs (schedule 3 cohort 4, 7.2 mg/kg)
2 (67) n (%): AESI: Eye disorders (schedule 3 cohort 1, 3.6 mg/kg) | AESI: Patients with ≥1 AE (schedule 3 cohort 1, 3.6 mg/kg) | AESI: Vitreous floaters (schedule 3 cohort 1, 3.6 mg/kg) | Patients with ≥1 treatment-related TEAE (schedule 3 cohort 1, 3.6 mg/kg) | Treatment-related TEAE: Vitreous floaters (schedule 3 cohort 1, 3.6 mg/kg) | AESI: Eye disorders (schedule 3 cohort 2, 4.8 mg/kg) | AESI: Patients with ≥1 AE (schedule 3 cohort 2, 4.8 mg/kg) | Treatment-related TEAE: Diarrhea (schedule 3 cohort 4, 7.2 mg/kg) | AESI: Eye disorders [2] | AESI: Patients with ≥1 AE [2] | Treatment-related TEAE: QTc prolongation [2]
2 (22) n (%): AESI: Subretinal fluid (schedule 3 cohort 3, 6.4 mg/kg) | Treatment-related TEAE: Infusion-related reaction (schedule 3 cohort 3, 6.4 mg/kg) | Treatment-related TEAE: Subretinal fluid (schedule 3 cohort 3, 6.4 mg/kg)
67%: patients with grade ≥3 TEAEs (schedule 3)
16 n: AESI: Total number of AEs [1]
11%: treatment-related QTc prolongation (schedule 3) | treatment-related dyspepsia (schedule 3) | treatment-related vitreous floaters (schedule 3)
4 n: AESI: Total number of AEs (schedule 3 cohort 1, 3.6 mg/kg)
136 n: Total number of treatment-related TEAEs (schedule 3 total N = 27)
4 (67) n (%): AESI: Blurred vision [1] | Treatment-related TEAE: Blurred vision [1] | Treatment-related TEAE: Dermatitis acneiform [1]
3 (33) n (%): AESI: Blurred vision (schedule 3 cohort 3, 6.4 mg/kg) | Treatment-related TEAE: Blurred vision (schedule 3 cohort 3, 6.4 mg/kg)
1 (11) n (%): AESI: Macular edema (schedule 3 cohort 3, 6.4 mg/kg) | AESI: Photopsia (schedule 3 cohort 3, 6.4 mg/kg) | AESI: Retinal detachment (schedule 3 cohort 3, 6.4 mg/kg) | Treatment-related TEAE: Diarrhea (schedule 3 cohort 3, 6.4 mg/kg) | Treatment-related TEAE: Dyspepsia (schedule 3 cohort 3, 6.4 mg/kg) | Treatment-related TEAE: Macular edema (schedule 3 cohort 3, 6.4 mg/kg) | Treatment-related TEAE: Photopsia (schedule 3 cohort 3, 6.4 mg/kg) | Treatment-related TEAE: Retinal detachment (schedule 3 cohort 3, 6.4 mg/kg)
2 n: AESI: Total number of AEs (schedule 3 cohort 2, 4.8 mg/kg)
33.3% and 33%: treatment-related blurred vision (schedule 3)
22 (82) n (%): AESI: Eye disorders (schedule 3 total N = 27) | AESI: Patients with ≥1 AE (schedule 3 total N = 27)
0 n (%): AESI: Blurred vision (schedule 3 cohort 1, 3.6 mg/kg) | AESI: Detachment of retinal pigment epithelium (schedule 3 cohort 1, 3.6 mg/kg) | AESI: Macular edema (schedule 3 cohort 1, 3.6 mg/kg) | AESI: Photopsia (schedule 3 cohort 1, 3.6 mg/kg) | AESI: Retinal detachment (schedule 3 cohort 1, 3.6 mg/kg) | Treatment-related TEAE: Blurred vision (schedule 3 cohort 1, 3.6 mg/kg) | Treatment-related TEAE: Dermatitis acneiform (schedule 3 cohort 1, 3.6 mg/kg) | Treatment-related TEAE: Diarrhea (schedule 3 cohort 1, 3.6 mg/kg) | Treatment-related TEAE: Dyspepsia (schedule 3 cohort 1, 3.6 mg/kg) | Treatment-related TEAE: Infusion-related reaction (schedule 3 cohort 1, 3.6 mg/kg) | Treatment-related TEAE: Macular edema (schedule 3 cohort 1, 3.6 mg/kg) | Treatment-related TEAE: Photopsia (schedule 3 cohort 1, 3.6 mg/kg) | Treatment-related TEAE: QTc prolongation (schedule 3 cohort 1, 3.6 mg/kg) | Treatment-related TEAE: Retinal detachment (schedule 3 cohort 1, 3.6 mg/kg) | AESI: Blurred vision (schedule 3 cohort 2, 4.8 mg/kg) | AESI: Detachment of retinal pigment epithelium (schedule 3 cohort 2, 4.8 mg/kg) | AESI: Macular edema (schedule 3 cohort 2, 4.8 mg/kg) | AESI: Photopsia (schedule 3 cohort 2, 4.8 mg/kg) | AESI: Vitreous floaters (schedule 3 cohort 2, 4.8 mg/kg) | Treatment-related TEAE: Blurred vision (schedule 3 cohort 2, 4.8 mg/kg) | Treatment-related TEAE: Dermatitis acneiform (schedule 3 cohort 2, 4.8 mg/kg) | Treatment-related TEAE: Dyspepsia (schedule 3 cohort 2, 4.8 mg/kg) | Treatment-related TEAE: Infusion-related reaction (schedule 3 cohort 2, 4.8 mg/kg) | Treatment-related TEAE: Macular edema (schedule 3 cohort 2, 4.8 mg/kg) | Treatment-related TEAE: Photopsia (schedule 3 cohort 2, 4.8 mg/kg) | Treatment-related TEAE: QTc prolongation (schedule 3 cohort 2, 4.8 mg/kg) | Treatment-related TEAE: Vitreous floaters (schedule 3 cohort 2, 4.8 mg/kg) | AESI: Detachment of retinal pigment epithelium (schedule 3 cohort 3, 6.4 mg/kg) | AESI: Vitreous floaters (schedule 3 cohort 3, 6.4 mg/kg) | Treatment-related TEAE: Dermatitis acneiform (schedule 3 cohort 3, 6.4 mg/kg) | Treatment-related TEAE: QTc prolongation (schedule 3 cohort 3, 6.4 mg/kg) | Treatment-related TEAE: Vitreous floaters (schedule 3 cohort 3, 6.4 mg/kg) | AESI: Subretinal fluid (schedule 3 cohort 4, 7.2 mg/kg) | AESI: Vitreous floaters (schedule 3 cohort 4, 7.2 mg/kg) | Treatment-related TEAE: QTc prolongation (schedule 3 cohort 4, 7.2 mg/kg) | Treatment-related TEAE: Subretinal fluid (schedule 3 cohort 4, 7.2 mg/kg) | Treatment-related TEAE: Vitreous floaters (schedule 3 cohort 4, 7.2 mg/kg) | AESI: Macular edema [2] | AESI: Retinal detachment [2] | AESI: Vitreous floaters [2] | Treatment-related TEAE: Diarrhea [2] | Treatment-related TEAE: Dyspepsia [2] | Treatment-related TEAE: Macular edema [2] | Treatment-related TEAE: Retinal detachment [2] | Treatment-related TEAE: Vitreous floaters [2] | AESI: Blurred vision [3] | AESI: Eye disorders [3] | AESI: Macular edema [3] | AESI: Retinal edema [3] | AESI: Subretinal fluid [3] | AESI: Vitreous floaters [3] | Patients with ≥1 AESI [3]
7 (78) n (%): AESI: Eye disorders (schedule 3 cohort 3, 6.4 mg/kg) | AESI: Patients with ≥1 AE (schedule 3 cohort 3, 6.4 mg/kg)
50 n: Total number of treatment-related TEAEs [1] | AESI: Total number of AEs (schedule 3 total N = 27)
1 (17) n (%): AESI: Detachment of retinal pigment epithelium [1] | AESI: Photopsia [1] | AESI: Retinal detachment [1] | AESI: Subretinal fluid [1] | AESI: Vitreous floaters [1] | Treatment-related TEAE: Dyspepsia [1] | Treatment-related TEAE: Photopsia [1] | Treatment-related TEAE: QTc prolongation [1] | Treatment-related TEAE: Retinal detachment [1] | Treatment-related TEAE: Subretinal fluid [1] | Treatment-related TEAE: Vitreous floaters [1]
1 (33) n (%): AESI: Subretinal fluid (schedule 3 cohort 1, 3.6 mg/kg) | Treatment-related TEAE: Subretinal fluid (schedule 3 cohort 1, 3.6 mg/kg) | AESI: Retinal detachment (schedule 3 cohort 2, 4.8 mg/kg) | AESI: Subretinal fluid (schedule 3 cohort 2, 4.8 mg/kg) | Treatment-related TEAE: Diarrhea (schedule 3 cohort 2, 4.8 mg/kg) | Treatment-related TEAE: Retinal detachment (schedule 3 cohort 2, 4.8 mg/kg) | Treatment-related TEAE: Subretinal fluid (schedule 3 cohort 2, 4.8 mg/kg) | AESI: Blurred vision (schedule 3 cohort 4, 7.2 mg/kg) | AESI: Detachment of retinal pigment epithelium (schedule 3 cohort 4, 7.2 mg/kg) | AESI: Macular edema (schedule 3 cohort 4, 7.2 mg/kg) | AESI: Photopsia (schedule 3 cohort 4, 7.2 mg/kg) | AESI: Retinal detachment (schedule 3 cohort 4, 7.2 mg/kg) | Treatment-related TEAE: Blurred vision (schedule 3 cohort 4, 7.2 mg/kg) | Treatment-related TEAE: Dermatitis acneiform (schedule 3 cohort 4, 7.2 mg/kg) | Treatment-related TEAE: Dyspepsia (schedule 3 cohort 4, 7.2 mg/kg) | Treatment-related TEAE: Infusion-related reaction (schedule 3 cohort 4, 7.2 mg/kg) | Treatment-related TEAE: Macular edema (schedule 3 cohort 4, 7.2 mg/kg) | Treatment-related TEAE: Photopsia (schedule 3 cohort 4, 7.2 mg/kg) | Treatment-related TEAE: Retinal detachment (schedule 3 cohort 4, 7.2 mg/kg) | AESI: Blurred vision [2] | AESI: Detachment of retinal pigment epithelium [2] | AESI: Photopsia [2] | AESI: Subretinal fluid [2] | Treatment-related TEAE: Blurred vision [2] | Treatment-related TEAE: Dermatitis acneiform [2] | Treatment-related TEAE: Infusion-related reaction [2] | Treatment-related TEAE: Photopsia [2] | Treatment-related TEAE: Subretinal fluid [2]
9 (33) n (%): AESI: Blurred vision (schedule 3 total N = 27) | Treatment-related TEAE: Blurred vision (schedule 3 total N = 27)
4 (15) n (%): AESI: Macular edema (schedule 3 total N = 27) | AESI: Photopsia (schedule 3 total N = 27) | AESI: Retinal detachment (schedule 3 total N = 27) | Treatment-related TEAE: Macular edema (schedule 3 total N = 27) | Treatment-related TEAE: Photopsia (schedule 3 total N = 27) | Treatment-related TEAE: Retinal detachment (schedule 3 total N = 27)
6 (22) n (%): AESI: Subretinal fluid (schedule 3 total N = 27) | Treatment-related TEAE: Dermatitis acneiform (schedule 3 total N = 27) | Treatment-related TEAE: Diarrhea (schedule 3 total N = 27) | Treatment-related TEAE: Infusion-related reaction (schedule 3 total N = 27) | Treatment-related TEAE: Subretinal fluid (schedule 3 total N = 27)
3 (100) n (%): Patients with ≥1 treatment-related TEAE (schedule 3 cohort 2, 4.8 mg/kg) | AESI: Eye disorders (schedule 3 cohort 4, 7.2 mg/kg) | AESI: Patients with ≥1 AE (schedule 3 cohort 4, 7.2 mg/kg) | Patients with ≥1 treatment-related TEAE (schedule 3 cohort 4, 7.2 mg/kg) | Patients with ≥1 treatment-related TEAE [2]
7%: grade ≥3 TEAE: infusion-related reaction (schedule 3) | grade ≥3 TEAE: respiratory tract infection (schedule 3)
no reports: retinal vein occlusion (all schedules)
6 (100) n (%): AESI: Eye disorders [1] | AESI: Patients with ≥1 AE [1] | Patients with ≥1 treatment-related TEAE [1]
19 n: Total number of treatment-related TEAEs (schedule 3 cohort 3, 6.4 mg/kg)
